FLuc inhib CS: Photinus pyralis luciferase inhibition counter-screen; P08659; ATPLite firefly luciferase biochemical luminescence, 10 min; inhibition, % at 10 µM; 200,000 tested, 1.5% active; AID 1006;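 active = inhibition above about 50% when tested at 10 µM, limit read from the data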
Target sequence (P08659 whole entry, looked up): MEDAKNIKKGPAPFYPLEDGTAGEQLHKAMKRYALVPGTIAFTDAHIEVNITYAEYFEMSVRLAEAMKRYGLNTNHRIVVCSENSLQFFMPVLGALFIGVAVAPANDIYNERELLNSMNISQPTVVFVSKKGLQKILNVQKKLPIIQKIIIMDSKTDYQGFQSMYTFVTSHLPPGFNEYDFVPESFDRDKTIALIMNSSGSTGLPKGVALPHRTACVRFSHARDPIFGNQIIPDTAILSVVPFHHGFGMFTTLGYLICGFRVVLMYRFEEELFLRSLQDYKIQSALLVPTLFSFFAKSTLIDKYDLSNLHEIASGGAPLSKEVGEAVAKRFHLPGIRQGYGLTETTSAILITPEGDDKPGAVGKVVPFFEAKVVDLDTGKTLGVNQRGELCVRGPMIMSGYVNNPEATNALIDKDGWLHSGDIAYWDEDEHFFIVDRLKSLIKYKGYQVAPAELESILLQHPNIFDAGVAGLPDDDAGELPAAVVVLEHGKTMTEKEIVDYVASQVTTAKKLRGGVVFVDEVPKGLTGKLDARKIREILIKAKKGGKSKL
C8 TRAIL sens: sensitizes caspase-8 expressing cells to TRAIL | NB7+C8 cells + TRAIL, ATPlite viability luminescence | inhibition (viability loss, TRAIL sensitization), % at 10 µM | 360,000 tested, 1% active;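 active = compounds causing at least 50% loss of cell viability in the single-dose screen, relative to plate controls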
FLuc stim CS: affects firefly luciferase, flagging false hits in luciferase stimulation screens; P08659; ATPlite luciferase biochemical, luminescence, 10 min; 0 = ATP-free wells, 1 = DMSO control; activation factor at 10 µM; 200,000 tested, under 10 active; AID 1027;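 active = luciferase activation factor, scaled between plate controls, of at least 2 with compound at 10 µM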
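Assay system: Luciferase/luciferin detection reagent, cell-free biochemical luciferase assay / Also added: ATP substrate / Schedule: 10 min at ambient temperature / Measured by: luminescence measurement of luciferase light output / Benchmarks: low control with PBS replacing ATP, high control enzyme plus ATP without compound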
PPC-1+TRAIL kill: PPC-1 cancer cell killing with TRAIL present | 220,000 tested, 0.41% active | cell killing (% activity), % at 4 µM or 5 µM | PPC-1 cells + TRAIL, ATPLite viability luminescence;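 active = cell killing above 50% in the first pass at 4 µM, then a duplicate retest at 5 µM averaging 50% or more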;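 note: plate controls were cells with TRAIL plus DMSO for no effect and medium-only wells lacking cells for full effect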
The depositor's hits bear a star; / = not tested or not shown; ! = not confirmed by another sample. Rows were chosen to be rich in hits. Some 1.6% of all compounds tested hit in one or more screens of this group.

SMILES	FLuc inhib CS	C8 TRAIL sens	FLuc stim CS	PPC-1+TRAIL kill
Cc1nc(N2CCOCC2)[nH]c(=O)c1C	0.0	1.1	1	9.0
CN1CCN(Cc2nc3ccccc3c(=O)n2Cc2nc(-c3cccc([N+](=O)[O-])c3)cs2)CC1	-1.4	20.5	1	14.0
CCOc1ccc(CCNC(=O)CCC(=O)N2CCOc3ccccc32)cc1OCC	/	-2.4	/	/
COc1ccc(NC(=O)c2ccc3c(c2)OCO3)cc1Cl	61.0*	35.4	0.4	40.7
Nc1ccc2cc3[nH]c4cc(N)ccc4c3nc2c1	/	63.1*	/	/
O=C(Nc1ccc(-n2cnnn2)cc1)c1cn2ccccc2n1	/	33.6	/	23.5
COc1ccccc1NC(=O)Nc1nnc(-c2ccco2)s1	-3.9	/	1	8.7
O=C(Nc1ccncc1Cl)c1ccncc1	/	-2.4	/	/
O=C(Nc1cc(Cl)ccc1Cl)c1ccco1	/	3.0	/	/
CN1CCN(Cc2nc3ccccc3c(=O)n2Cc2nc(-c3ccc4ccccc4c3)cs2)CC1	-3.7	77.2*!	1	-3.1
COC(=O)c1c(C(=O)OC)c(-c2ccc(OC)cc2)n2c1CS(=O)(=O)C2	/	-7.0	/	/
CCCCN(C)C(=O)c1ccc(Nc2nc(C(N)Cc3ccc(C(F)(F)F)cc3)cs2)nc1 (centres undefined)	/	76.9*	/	/
CCOC(=O)c1sc(NC(=O)c2ccccc2OC)nc1C	61.6*	60.9*	0.4	28.2
Cc1c(P(=S)(c2ccccc2)c2ccccc2)[n+]2ccccc2n1C/C=C/c1ccccc1	/	77.7*	/	/
CCOc1ccc(NC(=O)Nc2ccccc2SC)cc1	50.2*	42.6	0.5	24.5
Cc1ccc(-n2c(C3CC3c3ccc(Cl)cc3)n[nH]c2=S)cc1 (centres undefined)	-8.3	58.7*	1.1	-13.6
COCCCNC(=O)COC(=O)c1ccc(-c2nc3ccccc3s2)s1	24.7	13.5	0.8	15.2
O=c1c2c(nc3cc(-c4cccc(F)c4)[nH]n13)CCC2	46.7	22.4	0.5	25.0
CC1CCCCC1NC(=O)CSc1nnc(COc2ccc(Cl)cc2)o1 (centres undefined)	/	-7.2	/	/
Cc1ccc(NC(=O)C2CCN(c3cnccn3)CC2)cc1	85.2*	-4.6	0.1	-2.6
CC(C)N(C(=O)CSc1nc2ccccc2c(=O)[nH]1)C(C)C	0.0	12.2	1	-9.3
CC(C)[C@H](NC(=O)CCCn1nnc2ccccc2c1=O)C(=O)O	/	-8.0	/	-2.2
COc1ccc(CC(=O)Nc2ccc(-c3cn4ccccc4n3)cc2)cc1	35.7	23.1	0.6	37.0
Cc1ccc(NC(=O)ON=C2CCCC2)cc1	61.7*	8.4	0.4	-6.7
C[C@H](CO)N1C[C@H](C)[C@@H](CN(C)C(=O)NC2CCCCC2)Oc2ccc(NC(=O)C3CCCCC3)cc2C1=O	/	-5.1	/	/
SMILES	FLuc inhib CS	C8 TRAIL sens	FLuc stim CS	PPC-1+TRAIL kill
Cc1cccn2cc(-c3ccc(Cl)cc3)nc12	63.2*	35.4	0.4	41.6
COc1ccc2cc(C(=O)N/N=C/c3sc4ccccc4c3O)ccc2c1	71.9*	37.8	0.3	19.9
COc1cc(C(=O)OCC(=O)c2cc(C)n(CC3CCCO3)c2C)ccc1OCC(=O)N1CCOCC1 (centres undefined)	/	11.3	/	/
CCCOc1ccc(-c2nnc(N)s2)cc1	60.2*	38.3	0.4	-7.0
CCOC(=O)c1sc(N(Cc2ccccc2)C(=O)COC(=O)c2ccccc2O)nc1C	-5.4	-0.9	1.1	15.7
COc1cccc(N2CCN(C(=O)c3ccc(CSc4nc5ccncc5[nH]4)cc3)CC2)c1	5.9	10.9	0.9	-0.4
CC(C)CC(N)c1csc(NC(=O)c2cc(C(C)(C)C)nn2Cc2ccccc2)n1 (centres undefined)	/	84.4*	/	/
CC(=O)N(C)c1cccc(-c2ccc3nnc(C)n3n2)c1	/	-6.5	/	/
Cc1cc(NC(=O)c2c(C)noc2C)no1	/	12.0	/	-1.9
N#C/C(=N\Nc1ccc(F)cc1)C(=N)N1CCCCCC1	59.1*	30.8	0.4	/
CN1/C(=C/C(=O)c2nc(S(C)(=O)=O)ncc2Cl)C(C)(C)c2ccccc21	-2.6	66.7*	1	-5.2
CC(C)c1nnc(NC(=O)c2sc3ccccc3c2Cl)s1	63.8*	20.2	0.4	19.0
CCc1nc2c(OCC(=O)C(C)(C)C)cccn2c1N(C)C(=O)COc1ccccc1	/	-4.6	/	/
Nc1cc2c3c(cccc3c1)C(=O)N(CCN1CCCC1)C2=O	/	24.7	/	14.3
O=C(Nc1nc2ccccc2[nH]1)c1ccccc1O	/	48.8*	/	/
NC1=CC(=O)C(=O)c2ccccc21	/	91.6*	/	/
C/C(=N\NC(=O)c1cccs1)c1ccc2ccccc2c1	/	12.9	/	/
CC(=O)Nc1ccc(NC(=O)C(C)Sc2nc3ccccc3c(=O)n2CC2CCCO2)cc1 (centres undefined)	/	3.7	/	/
CSc1cccc(NC(=O)c2ccccn2)c1	50.8*	/	0.5	19.2
CN(CC(=O)Nc1ccc(F)c(Cl)c1)S(=O)(=O)c1ccc2c(c1)n(C)c(=O)c(=O)n2C	/	-11.5	/	/
O=C(Nc1ccc(Cc2ccncc2)cc1)c1ccc(Cl)c([N+](=O)[O-])c1	76.5*	16.2	0.2	4.4
CCN1CCN(Cc2ccc(NC(=O)c3ccc(C)c(NC(=O)C(=O)c4c[nH]c5ccccc45)c3)cc2C(F)(F)F)CC1	/	88.9*	/	-2.3
N/C(=N\OC(=O)c1ccccc1Cl)c1ccc(Cl)cc1	56.5*	83.1*	0.4	33.1
CCN(CC)CCOC(=O)/C=C/c1ccccc1	/	0.7	/	16.0
O=C(c1cc(N2C(=O)C3C4CCC(C4)C3C2=O)ccc1Cl)N1CCN(c2ccccc2F)CC1 (centres undefined)	-4.1	6.3	1	8.8
SMILES	FLuc inhib CS	C8 TRAIL sens	FLuc stim CS	PPC-1+TRAIL kill
CN(C)c1ncnc2c1ccn2C1OC(CO)C(O)C1O (centres undefined)	/	78.2*	/	/
CC[C@H](C)[C@@H]1OC(=O)[C@@H](C)[C@@H](CC)NC(=O)[C@H](C)N(C)C(=O)C(C)(C)C(=O)C(C)NC(=O)[C@H](Cc2ccccc2)N(C)C(=O)[C@H](C(C)C)N(C)C(=O)CNC(=O)[C@H](CC(C)C)N(C)C(=O)CNC1=O (some centres undefined)	/	59.6*	/	/
Cc1cc(OCc2nc(N)nc(N)c2-c2ccc(Cl)c(Cl)c2)ccc1[N+](=O)[O-]	/	83.2*	/	/
CNC[C@H]1Oc2cc(Br)ccc2S(=O)(=O)N([C@@H](C)CO)C[C@@H]1C	/	14.0	/	/
O=C(NC(=S)N1CCN(c2ccc([N+](=O)[O-])cc2)CC1)c1ccccc1Cl	-3.7	-1.7	1	20.3
O=C(/C=C/c1ccccc1)Nc1scc(-c2ccccc2)c1C(=O)O	74.3*	30.7	0.3	22.5
COc1ccc(C2CC(c3c(O)cc(C)oc3=O)=NCCS2)c(OC)c1 (centres undefined)	37.5	77.7*	0.6	19.9
CCOC(=O)c1ccc2c(c1)n(CC)c(/C=C/N(C)c1ccccc1)[n+]2CC	-5.1	38.4	1.1	19.5
CC(=O)N1CCCC(C(=O)c2ccc(Oc3ccccc3)cc2)C1 (centres undefined)	3.6	-11.2	1	11.7
O=c1oc(-c2cccs2)nc2sc3c(c12)CCCCC3	67.3*	8.6	0.3	-7.5
COC(=O)c1c(NC(=O)c2nc3ccccc3s2)sc2c1CC(C)(C)NC2(C)C	-7.4	86.3*	1.1	19.1
CCOc1ccc(C(=O)CC(C(=O)O)N2CCCCC2)cc1 (centres undefined)	/	-19.8	/	/
C/C(=N/OC(=O)c1ccc(C(F)(F)F)cc1)c1oc(C)nc1C	/	0.1	/	-20.5
O=C(Nc1cc2nn(-c3ccccc3)nc2cc1Cl)c1ccco1	6.9	23.6	0.9	12.4
O=C(CN(c1cccc(C(F)(F)F)c1)S(=O)(=O)c1ccc(Cl)c([N+](=O)[O-])c1)NCc1ccc(F)cc1	-2.1	-7.6	1	63.1*

High-throughput results deposited in PubChem by Sanford-Burnham Center for Chemical Genomics.
